# Data reported in ChEMBL document CHEMBL3739334, “Spiroindole Alkaloids and Spiroditerpenoids from Aspergillus duricaulis and Their Potential Neuroprotective Effects” (J Nat Prod, 2015).
# What was measured:
# [1] = target: T1, Amyloid-beta precursor protein (Homo sapiens, UniProt P05067); assay: Inhibition of amyloid beta (1 to 42 residues) (unknown origin) aggregation at 100 uM after 24 hrs by thioflavin T assay
# [2] = target: T1, Amyloid-beta precursor protein; assay: Inhibition of amyloid beta (1 to 42 residues) (unknown origin) aggregation after 24 hrs by thioflavin T assay
# Method in brief: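 Aβ1−42 was dissolved in DMSO as a 1 mg/mL stock, then incubated at 20 μM with a range of sample concentrations for 24 h at 37 °C. Thioflavin T was added to 3 μM, and fluorescence was read 30 min later (ex 442 nm, em 485 nm). Aβ alone served as control. Run in triplicate; IC50 is the mean.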
# [3] = Cytotoxicity against rat PC12 cells; type: cell-based; settings: pc-12
# T1 sequence (P05067 whole entry, the tested form may be a part): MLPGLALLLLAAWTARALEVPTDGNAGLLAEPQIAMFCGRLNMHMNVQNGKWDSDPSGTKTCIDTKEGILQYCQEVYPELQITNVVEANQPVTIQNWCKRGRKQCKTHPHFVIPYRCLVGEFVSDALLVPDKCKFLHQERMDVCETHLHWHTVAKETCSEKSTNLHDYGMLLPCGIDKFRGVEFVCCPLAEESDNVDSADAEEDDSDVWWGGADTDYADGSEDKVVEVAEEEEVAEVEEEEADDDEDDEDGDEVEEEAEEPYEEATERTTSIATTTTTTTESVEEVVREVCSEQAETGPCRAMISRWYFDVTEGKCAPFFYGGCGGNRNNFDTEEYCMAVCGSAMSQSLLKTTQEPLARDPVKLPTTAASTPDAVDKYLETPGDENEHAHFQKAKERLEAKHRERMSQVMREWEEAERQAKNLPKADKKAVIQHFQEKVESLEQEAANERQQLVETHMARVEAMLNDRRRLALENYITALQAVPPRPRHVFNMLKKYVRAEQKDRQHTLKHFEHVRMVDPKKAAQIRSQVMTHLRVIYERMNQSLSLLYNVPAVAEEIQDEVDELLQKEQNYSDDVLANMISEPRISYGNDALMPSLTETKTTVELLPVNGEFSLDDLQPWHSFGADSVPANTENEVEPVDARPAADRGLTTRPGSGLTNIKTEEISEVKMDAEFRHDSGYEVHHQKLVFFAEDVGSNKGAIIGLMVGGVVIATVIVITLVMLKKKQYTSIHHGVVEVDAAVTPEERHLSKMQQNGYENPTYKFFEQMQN
Compound,inhibition [1] [%],IC50 [2] [µM],Activity [3]
C[C@@H]1C[C@@]23C[C@H]4C(C)(C)[C@@]5(C[C@]4(CN2C1=O)N(C)C3=O)C(=O)Nc1c5ccc2c1C=CC(C)(C)O2,,> 300,
CC1(C)C=Cc2cc(C(=O)O)ccc2O1,,> 300,
C[C@H]1CN2C[C@]34C[C@@]5(C(=O)Nc6c5ccc5c6OC=CC(C)(C)O5)C(C)(C)[C@@H]3C[C@@]2(C1)C(=O)N4C,30,269,
CC(=O)O[C@H]1CC(=O)OC(C)(C)[C@@H]2CC[C@]3(C)[C@H](CC=C(C)[C@@]34C[C@]3(OC(C)=C(C)C3=O)C(=O)O4)[C@@]12C,,> 300,
C[C@@H]1C[C@@]23C[C@H]4C(C)(C)[C@@]5(C[C@]4(CN2C1=O)NC3=O)C(=O)Nc1c5ccc2c1OC=CC(C)(C)O2,,> 300,
CC1=CC[C@@H]2[C@@]3(C)C=CC(=O)OC(C)(C)[C@@H]3CC[C@@]2(C)[C@]12Cc1c(c(C)c(C)oc1=O)O2,,> 300,
CC1=CC[C@@H]2[C@@]3(C)[C@@H](O)CC(=O)OC(C)(C)[C@@H]3CC[C@@]2(C)[C@]12Cc1c(c(C)c(C)oc1=O)O2,,> 300,
C[C@@H]1C[C@@]23C[C@H]4C(C)(C)[C@@]5(C[C@]4(CN2C1=O)N(C)C3=O)C(=O)Nc1c5ccc2c1OC=CC(C)(C)O2,,> 300,

# Stronger by IC50 [2], values ahead:
inhibition [1] [%],IC50 [2] [µM],Compound,Activity [3]
30,244,C[C@@H]1C[C@@]23C[C@H]4C(C)(C)[C@@]5(C[C@]4(CN2C1=O)NC3=O)C(=O)Nc1c5ccc2c1C=CC(C)(C)O2,
30,204,C[C@H]1CN2C[C@]34C[C@@]5(C(=O)Nc6c5ccc5c6C=CC(C)(C)O5)C(C)(C)[C@@H]3C[C@@]2(C1)C(=O)N4C,Toxic
30,187,CN1C(=O)[C@@]23CCC(=O)N2C[C@@]12C[C@@]1(C(=O)Nc4c1ccc1c4C=CC(C)(C)O1)C(C)(C)[C@@H]2C3,
,71.9,O=C(/C=C/c1ccc(O)c(O)c1)O[C@H](Cc1ccc(O)c(O)c1)C(=O)O [ROSMARINIC ACID],
